Screens as filed in PubChem BioAssay.
In the library only some 1.2% were active in any assay of this set; here they are far more common.
A3A deaminase: human APOBEC3A DNA deaminase inhibition; 0.41% of 330,000 active; AID 493011; recombinant A3A, FAM/TAMRA ssDNA deamination fluorescence; P31941; inhibition, % at 20 µM;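 active means at least 40% inhibition at 20 µM here, with at most 30% in a related deaminase screen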;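 further: plate controls were A3A with DMSO for no effect and wells lacking A3A enzyme for full effect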
Target sequence (P31941 whole entry, looked up): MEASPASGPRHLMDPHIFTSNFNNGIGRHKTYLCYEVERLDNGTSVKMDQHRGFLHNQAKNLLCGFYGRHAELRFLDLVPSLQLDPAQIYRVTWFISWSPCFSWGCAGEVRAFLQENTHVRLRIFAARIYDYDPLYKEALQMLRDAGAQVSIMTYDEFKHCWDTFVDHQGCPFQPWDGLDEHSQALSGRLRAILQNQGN
ABHD5-PLIN5 inh: blocks binding of human ABHD5 to perilipin-5. Q00G26+Q8WTS1. Split G. princeps luciferase complementation, luminescence, 4 h. inhibition, % at 4 µM. 0.78% of 360,000 active;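 active means inhibition above the mean inhibition across every tested compound plus 3 SD, cut at about 22% in these data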;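 further: 0% = DMSO only wells and the 100% control is not disclosed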
FN deposition inh: fibronectin deposition inhibition; AH1F fibroblasts, Alexa488-fibronectin deposition fluorescence, overnight; inhibition, % at 12.6 µM; 0.086% of 350,000 active; AID 743247;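 active means mean inhibition across replicates of 30% or more, regardless of how many single replicates reach that level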;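 further: positive control wells lacked labelled fibronectin entirely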
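Test system: AH1F fibroblast monolayer depositing Alexa488-labelled fibronectin into matrix. Input: 10000 cells per well. Technique: fluorescence, ex 485 nm, em 525 nm. Buffer or medium: DMEM plus 2% serum, read in PBS. Timing: 1 h cell adhesion before compound, then overnight fibronectin incubation. Compound: single dose, pinned. Read-out basis: inhibition from reduced deposited-fibronectin fluorescence.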
A3G deaminase: APOBEC3G (human) deaminase inhibition | Q9HC16 | recombinant A3G, ssDNA deamination FAM/TAMRA fluorescence | inhibition, % at 20 µM | 0.28% of 330,000 active;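 active means inhibition of at least 40% at 20 µM, with no more than 30% in the related APOBEC3A deaminase screen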;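 further: plate controls were DMSO wells with A3G for no effect and wells lacking A3G enzyme for full effect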
Target sequence (Q9HC16 whole entry, looked up): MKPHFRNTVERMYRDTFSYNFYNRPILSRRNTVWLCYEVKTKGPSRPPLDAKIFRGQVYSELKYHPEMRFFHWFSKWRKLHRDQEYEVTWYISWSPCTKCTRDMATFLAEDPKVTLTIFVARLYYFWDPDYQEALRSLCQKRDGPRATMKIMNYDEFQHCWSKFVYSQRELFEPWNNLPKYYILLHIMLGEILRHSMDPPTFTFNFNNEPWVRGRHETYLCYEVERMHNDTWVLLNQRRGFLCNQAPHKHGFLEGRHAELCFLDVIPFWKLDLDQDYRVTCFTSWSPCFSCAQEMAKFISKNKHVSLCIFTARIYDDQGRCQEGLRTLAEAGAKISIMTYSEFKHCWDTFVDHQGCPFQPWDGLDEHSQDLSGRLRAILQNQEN
An asterisk follows results filed as active; . = no result shown.

SMILES | A3A deaminase | ABHD5-PLIN5 inh | FN deposition inh | A3G deaminase
COc1cc(C(CCN2CCCC2)c2c(OC)cc(OC)c3c(C)cc(=O)oc23)cc(OC)c1OC (configuration not stated) | -1 | 3 | -11 | -7
C#CCOCCOCCOCCNc1nc(N2CCN(C(=O)CCCCCCCCCCNC(=O)[C@@H](CCC(=O)O)n3cc(CCCCCN)nn3)CC2)nc(N2CCN(C(=O)CCCCCCCCCCNC(=O)[C@H](CO)n3cc(CCCSC)nn3)CC2)n1 | 2 | 47* | . | 1
CCOC(=O)c1ccccc1NC(=O)Cn1c(-c2nonc2N)nc2ccccc21 | 2 | 3 | active | 0
O=C(C[C@H]1CC[C@@H]2[C@H](COC[C@@H](O)CN2S(=O)(=O)c2ccc(Cl)cc2)O1)NCc1ccc(Cl)c(Cl)c1 | . | . | -10 | .
COC(=O)c1ccc(N=c2sc(C(=O)OC)cc(=O)n2C)cc1 | . | -3 | 9 | .
Cc1ccccc1N1C(=O)C2C3C=CC(C2C1=O)N(C)C3=O (configuration not stated) | 0 | 3 | -1 | -3
COc1ccc(OC)c2sc(N(CCN(C)C)C(=O)/C=C/c3cccs3)nc12 | -6 | 22* | -7 | -4
CCOC(=O)CS(=O)(=O)c1nc(-c2ccc(F)cc2)cc(C(F)(F)F)n1 | -3 | 53* | . | -7
Cc1ccc(-c2nc(=S)c3c(n2Cc2ccco2)CC(C)(C)OC3)cc1 | 1 | 55* | . | -5
COc1ccc(CCNC(=O)c2ccc3nc(-c4ccco4)c(-c4ccco4)nc3c2)cc1OC | 74 | 34* | . | 84
Cc1nc(C)c(-c2csc(Nc3ccc(S(N)(=O)=O)cc3)n2)s1 | -4 | 2 | 0 | -4
COc1ccc(C(C[N+](=O)[O-])C2(c3ccc(OC)c(OC)c3)C(=O)c3ccccc3C2=O)cc1 (configuration not stated) | . | 84* | . | .
O=C(C1CCC1)N1CC2(C1)[C@H](c1ccccc1)[C@@H](CO)N2Cc1ccccc1F | . | . | 1 | .
CCCNC(=O)C[C@H]1CC[C@H]2[C@@H](COC[C@H](O)CN2C(=O)c2cccnc2)O1 | . | . | 1 | .
C[C@H](CO)N1C[C@H](C)[C@@H](CN(C)S(C)(=O)=O)Oc2c(NC(=O)Cc3ccccc3)cccc2C1=O | -5 | -10 | 30* | -8
O=S(=O)(N[C@@H]1CC[C@@H](CCn2cc(-c3cccc(F)c3)nn2)O[C@H]1CO)c1ccc(F)cc1 | . | . | -5 | .
CC(C)(C)C1CCC(OC(=O)CN2CCOCC2)CC1 (configuration not stated) | 1 | -3 | . | -2
CCOC(=O)CCS(=O)(=O)c1nc(-c2ccccc2)cc(C(F)(F)F)n1 | -2 | 58* | . | -5
CC(=O)N1[C@@H]2CN(CC(F)(F)F)C[C@H]1C2c1ccccc1 (some centres not stated) | . | . | -5 | .
O=C(Nc1nc(-c2ccccc2)cs1)Nc1ccc(F)cc1F | 3 | -4 | -18 | 0
COc1ccc(N=C2NC(=O)/C(=C\C=C\c3ccco3)S2)cc1 | 67 | 22* | 4 | 52
Cc1ccc2nc(SCCC#N)nc(C)c2c1 | -5 | -1 | . | 3
CCOC(=O)c1c(-c2ccc(C)o2)csc1NC(=O)CSc1nncs1 | -5 | 47* | . | 15
O=C(/C=C/c1ccc([N+](=O)[O-])cc1)/C=C/c1ccco1 | 67 | 63* | 4 | 50
O=C(Nc1cccc(C(F)(F)F)c1)c1ccc2nc(-c3ccco3)c(-c3ccco3)nc2c1 | 37 | 38* | . | 39
SMILES | A3A deaminase | ABHD5-PLIN5 inh | FN deposition inh | A3G deaminase
COc1cc(SC#N)ccc1N=Cc1c(C)[nH]n(-c2cccc3ccccc23)c1=O | -2 | . | . | -2
C[C@@H]1CN([C@@H](C)CO)C(=O)c2c(c3ccccc3n2C)-c2ccccc2CO[C@H]1CN(C)Cc1ccccc1 | . | . | -2 | .
O=[N+]([O-])c1cc(S(=O)(=O)N2CCOCC2)ccc1N1CCCC1 | 0 | 2 | 0 | -1
CC(=O)c1c(-c2ccccc2)[nH]c2ccccc12 | -2 | 2 | 12 | -3
Cc1cc(C)c2nc(NNC(=O)c3ccc(S(=O)(=O)N4CC(C)CC(C)C4)cc3)sc2c1 (configuration not stated) | -7 | 29* | 21 | -13
CCOC(=O)c1nnn(-c2ccc(OC)cc2)c1N | 0 | 4 | 32* | -3
Cn1c(=O)cc(OCC(=O)NCc2ccccn2)c2ccccc21 | -1 | 73* | -1 | -11
Cc1ccccc1OCCNc1cc(N2CCN(CCO)CC2)ccc1[N+](=O)[O-] | -1 | 22* | 9 | -8
Cc1nc2cc(NCc3nc4ccccc4n3Cc3ccccc3)ccc2n1C | 0 | 22* | . | -3
O=C(C[C@H]1CC[C@H]2[C@@H](COC[C@@H](O)CN2C(=O)Nc2ccc(Cl)cc2)O1)NC1Cc2ccccc2C1 | . | . | 1 | .
CC(C)NC(=O)N(C)C[C@@H]1Oc2cc(C#C[C@@H](C)O)ccc2S(=O)(=O)N([C@H](C)CO)C[C@H]1C | . | . | 1 | .
C[C@@H]1CN([C@@H](C)CO)C(=O)c2cccc(NC(=O)NC3CCCCC3)c2O[C@@H]1CN(C)S(=O)(=O)c1ccc(F)cc1 | . | . | 4 | .
C#CCOCCOCCOCCNc1nc(N2CCN(C(=O)[C@H](CCCCN)n3cc([C@@H](N)CC(C)C)nn3)CC2)nc(N2CCN(C(=O)[C@H](Cc3cc4ccccc4[nH]3)n3cc([C@@H](N)Cc4ccc(O)cc4)nn3)CC2)n1 | 2 | 25* | . | -1
O=C(Nc1ccc2nc(-c3ccco3)c(-c3ccco3)nc2c1)NC1CC1 | 101 | 26* | . | 92
C[C@@H]1CN([C@@H](C)CO)C(=O)c2ccccc2-c2ccccc2CO[C@@H]1CN(C)C(=O)Nc1ccnc(N2CCOCC2)c1 | . | . | 3 | .
CO[C@H]1CC[C@H]2CCN(C)C(=O)[C@H](C)[C@H](OC)CN(C)C(=O)c3cc(C#N)ccc3OC[C@H]1O2 | . | . | 5 | .
COC(=O)C1=C(\O)CCCC/C=C\1C(=O)O | . | 22* | -3 | .
CCOc1ccc(N2C(=O)CC(Sc3nnnn3-c3ccccc3)C2=O)cc1 (configuration not stated) | . | 27* | 19 | .
CCc1c(C)sc(NC(=O)c2ccoc2C)c1C(N)=O | 0 | -8 | 4 | 60*
CCCCCCCCC[n+]1cccc2c3ccccc3ccc21 | 1 | 29* | . | 1
CCOc1cccc(=O)c2c(C)n(Cc3ccccc3)c(C)c12 | -2 | 1 | -15 | -9
CCOC(=O)C1(Cc2ccccc2)CCCN(Cc2ccccn2)C1 (configuration not stated) | -2 | 0 | 31* | -6
Cc1ccccc1-c1ccc(C2[C@@H]3CN(S(=O)(=O)c4cn(C)cn4)C[C@H]2N3)cc1 (some centres not stated) | . | . | 5 | .
Cc1ccccc1OCC(=O)N/N=C/c1ccncc1 | -4 | 23* | 3 | -9
